Laboratory results published in the EternaBench riboswitch data.

System: MS2 coat protein
Experiment: apparent Kd, MS2 coat protein; higher = weaker binding; RNA-MaP array; FMN 200 µM where present
Procedure, shortened: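 Green signal from SNAP-549-labelled MS2 coat protein was normalised to red-channel RNA signal and to the median Fmax of control clusters. The protein was titrated from 0.7 or 1.5 nM, doubling to 3 µM, without and then with constant ligand, over designs transcribed by stalled E. coli RNA polymerase on Illumina sequencing-chip clusters, in 100 mM Tris-HCl pH 7.5, 80 mM KCl, 4 mM MgCl2, BSA, DTT, yeast tRNA and Tween-20. The apparent Kd is the median of filtered per-cluster binding-curve fits.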

[1] = designed as: ON switch for flavin mononucleotide, no ligand
[2] = ligand present: flavin mononucleotide, designed as: ON switch for flavin mononucleotide
[3] = designed as: OFF switch for flavin mononucleotide, no ligand
[4] = ligand present: flavin mononucleotide, designed as: OFF switch for flavin mononucleotide

Row | Sequence | apparent Kd [1] | apparent Kd [2] | apparent Kd [3] | apparent Kd [4]
1 | AUUUAUUAGUAAGGAUAUACUAGCGAUUAGCUUGUAGAAGGUACAGUCUUAUGUAUAACAUGUUAACAUGAGGAUCACCCAUGU | 60.4 nM | 27.9 nM | – | –
2 | AAUAACAGAGGAUAUACUAUUUUAUGUGUUUGUUAUUUUAAACAUGAGGAUCACCCAUGUAGAAGGCUGAAUGA | – | – | 26.4 nM | 26.4 nM
3 | CGAUAUUAUGCAGGAUAUCUUUCUUGAAUGAGGAGAGAAGGGCAUAGGGAGACAUAAGCCUUAUUACAUGAGGAUCACCCAUGU | – | – | 10.9 nM | 9.5 nM
4 | GGCUAACGGGCUAACAUGAGGAUCACCCAUGUGGACUCAUGGUAGGAUAUGCUGUACAAAGUACAGCAGAAGGGCCGGUGAGCC | 128 nM | 978 nM | – | –
5 | GGUCCAUCAUGAGGAUAUGGCACCUUAUUGGUGCCAGAAGGCAUGUCUAUAGACAUGAGGAUCACCCAUGUAAUAAAUUGGACC | 790 nM | 46.4 nM | – | –
6 | ACUGGGCGCCGACCCAUGUCUAUGGAGGAUAUUACUGCCGGUAUCUCACAUGAGGAUCACCCAUGUAAGAAGGCCAUAAACACC | – | – | 19.5 nM | 221 nM
7 | UAUAUUUAUGUAGGAUAUGGUAUAUAAAAUAUACCAGAAGGACAUGAGGAUCACCCAUGUAUGAAAUUCCAUAAUAAGCGUGUA | – | – | 12.2 nM | 13.8 nM
8 | AGAAACUACGAGAAGGACAAAAACGGUGCCGCAAACAUGAGGAUCACCCAUGUAGGAUAUCGUAGUUUCAGGAUCGUGAGAUCA | – | – | 14.2 nM | 84.7 nM
9 | AGGAAGUGCCAGAAGGCUCCUGGAAUCCUAGGGAGAGGAUAUGGCACAUGAGGAUCACCCAUGUGGUAGAUCUGUUUCGAAGUG | – | – | 93.4 nM | 31.1 nM
10 | UUCCCAAGUGCAGGAUAUGCUUCACCGACCUCAGCAGAAGGGCACAUGAGGAUCACCCAUGUGGCAAAAGUACACAGCAAGCUG | – | – | 7.74 nM | 11 nM
11 | ACAUGAGGAUCACCCAUGUGGAGUGAAGAAGGUGGUUACUUAAGACUCUUCCAUGUACUUAGGACUGAGGAUAUUCUAAUAUUU | 53.8 nM | 30.5 nM | – | –
12 | CGUAUGUCAGGAUAUGCGUAUGCCAGUCAGGGCGAGUGGCAGCAGAAGGGACAUGAGGAUCACCCAUGUUCGGG | – | – | 60.8 nM | 51.3 nM
13 | CAUCCGGCAGGAUAUACAUGAGGAUCACCCAUGUCAGAAAGCAAAUUGUGCGACUCAGGUAGAAGGGUUGGACU | – | – | 28.9 nM | 34.2 nM
14 | GUUUGAUGAGGAUAUCGAGGUUAGUACAUGAGGAUCACCCAUGUUAUCCAGGUGUCGGUUCGAGAAGGUAUUGGAC | – | – | 18.4 nM | 38.1 nM
15 | CGAUGGCAUGUAGGAUAUCGAGCUCAAAGAGCUCGAGAAGGACAUGAGGAUCACCCAUGUGCUCACAGACAGUGAGCGCUAUCG | – | – | 31.2 nM | 156 nM
16 | CAGAAGUCAGGAUAUGCUGCUCGUCACUUGCGUGAUGAGUAGCAGAAGGGACAUGAGGAUCACCCAUGUAAAGG | – | – | 160 nM | 417 nM
17 | CAGGUCUGAGGAUAUCCAUCUUCCUACAUGAGGAUCACCCAUGUUUCCCUCUGGGUUUUCGGAGAAGGCAGUUUUU | – | – | 263 nM | 226 nM
18 | UGUACGGACAUGAGGAUCACCCAUGUAACCAAGCAGUUGGUACAGGAUAUCGCUUAAUAACUAAGCGAGAAGGGUGGUUCUGCA | 32.5 nM | 63.4 nM | – | –
19 | GUACUGACAGGAUAUACAUGAGGAUCACCCAUGUCCUUAUGCUGACAAAAGUCAGCGAGUAGAAGGGUCUGUAC | – | – | 101 nM | 603 nM
20 | CGGAUGUGAGGAUAUACAUGAGGAUCACCCAUGUGAGCCAGCUAGCUGACUGGCUCAUGUAGAAGGCACGUCUG | – | – | 50.3 nM | 120 nM
21 | CGGUCUUGUAACUAUUUGUUUCACAUGAGGAUCACCCAUGUCAGAAGGAGGUACAUCUAUUAGACCUAGGAUAUGACGUGUAAG | – | – | 27.5 nM | 100 nM

Row | Sequence | apparent Kd [1] | apparent Kd [2] | apparent Kd [3] | apparent Kd [4]
22 | GUAGCUGCAGGAUAUCUAUCUUCUGACAUGAGGAUCACCCAUGUACUUACUUGGCUCAGUGGAGAAGGGCAGCGUU | – | – | 124 nM | 84.2 nM
23 | CGUAGUUGGUAAGGAUAUCCUACACUGUUCUGACCCGUGCAAGCUACAUGAGGAUCACCCAUGUGGGAGAAGGUGCGUCAACGC | – | – | 18.4 nM | 19.6 nM
24 | CAGCUGAAAGUCAGGAUAUCUAGAGCUGCGGCUCUAGAGAAGGGACAUGAGGAUCACCCAUGUCACUCCAGCUG | – | – | 16.4 nM | 18.3 nM
25 | ACAUGAGGAUCACCCAUGUAUUUGUAGGAUAUACACAAUUCUUUAUUACUCUAAUUAAUAUGUUUGUAGAAGGACACUGCAUGA | – | – | 9.71 nM | 9.52 nM
26 | AAAUGGAACUAAGGAUAUCUGUAUUUUGUUGAAACAUGAGGAUCACCCAUGUUCAUGAAAUUAUAGGAGAAGGUAGAUCCAUAA | 4.51 nM | 4.6 nM | – | –
27 | CGCACUGUACAUGAGGAUCACCCAUGUUAAUAUGAGGUAGUCAGAAGGCAUUGUUUGAGAUAUUAUGAGGAUAUGAUUAGUGCG | 110 nM | 28.9 nM | – | –
28 | AAAAACUGAGGAUAUACGAAAAAAAAAAAAAAAAAAAAAAAACAUGAGGAUCACCCAUGUAGAAGGCAGAAAAA | – | – | 50.4 nM | 38 nM
29 | GGUUGUCAAAGACAACCAUAACGAACAUGAGGAUCACCCAUGUAGGAUAUGCUUCUCAAAGAGAAGCAGAAGGACAUGUGUCUU | – | – | 31.8 nM | 177 nM
30 | AUUAUGUCAGGAUAUCAGUAGUAAAAAAAAAAAAUUACUACUGAGAAGGGACAUGAGGAUCACCCAUGUCAAAA | – | – | 23 nM | 30.6 nM
31 | AGUACUCAAAGAGUACGCGUAAGCACAUGAGGAUCACCCAUGUAGGAUAUGCUACUCAAAGAGUAGUAGAAGGACAUAUUCCUC | – | – | 5.85 nM | 7.46 nM
32 | CCGAUGAUAGGACAGGAUAUGACUGUCGUCACAUGAGGAUCACCCAUGUCCCGGCAAUGCCACCGUUAGAAGGGUCCUAUCUCGG | 13.1 nM | 13 nM | – | –
33 | GGCGAACAGGCUAACAUGAGGAUCACCCAUGUGGACUCAUGGUAGGAUAUGCUCAUCAAAGAUGAGCAGAAGGGCCGGUGAGCC | 54.8 nM | 463 nM | – | –
34 | UAUGUGUCAGGAUAUUAAUUAUUGGAGAAUGUGACGAUGAUUAAGAAGGGACAUGAGGAUCACCCAUGUUCAUC | – | – | 20.4 nM | 33.6 nM
35 | AAAUUUUGUCAAGGAUAUGUAUAAAAGAGUUGAAAACAUGAGGAUCACCCAUGUAUAUGGUGGGAACAGAAGGUGAAUAAGUAA | – | – | 190 nM | 182 nM
36 | GGCUGCGAUGUGAAGGAUAUCCGCGUCUGGACAUGAGGAUCACCCAUGUAUGCUUGGAUCAUGCCGGAGAAGGUCACGAAUGAUU | 38 nM | 16.6 nM | – | –
37 | ACAUUGCGAGGAUAUACAUGAGGAUCACCCAUGUGGUAGUGGAUACGGUAGGGCUAGUGUAGAAGGUGUCAUGG | – | – | 128 nM | 103 nM
38 | CAAAACGUCGAGAAGGGCUCAGCGCAAGUGCCAGCAGGAUAUCGACAUGAGGAUCACCCAUGUCGUAUUUCAGGGUAGAUUUCA | – | – | 8.66 nM | 34.9 nM
39 | GUGCCUAACUAGAAGGCAGUGUGCAAAGCAUUCUGAGGAUAUGGGUUCCGGAAACGGACAUGAGGAUCACCCAUGUGGCACAAA | 424 nM | 26.7 nM | – | –
40 | GUGUAGAUAGGAUAUGCGUGAGUCUAGCGAAGCUAGGCUCUACAUGAGGAUCACCCAUGUAGAAGGGUCUACAC | – | – | 21 nM | 18.1 nM
41 | CACACAUGAGGAUCACCCAUGUCGUGGGCGGAAAACUGUGCACAGGAUAUGGUGAAGGCAACUCACCAGAAGGGUGGUCAGGGA | 113 nM | 55 nM | – | –
42 | AGAUACUACGAGAAGGACAUGAGGAUCACCCAUGUAACCUGUAUCAGGAAUGUAGGAUAUCGUAGUAUCAGGAUCGUGAGAUCA | – | – | 6.79 nM | 7.82 nM
